# Active and inactive are the calls of the source. The calls are words filed in the database; no cut-off is given here.
# Assays:
# RAW264.7 [1] = experiment: Antiinflammatory activity in mouse RAW264.7 cells assessed as inhibition of LPS-induced TNFalpha production at 10 uM incubated for 2 hrs prior to LPS-challenge measured after 22 hrs by ELISA; format: functional, cell-based
# In short: (§1)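 RAW264.7 cells grown in DMEM with 10% FBS at 37 °C, 5% CO2, plated at 1.2 × 10^6/plate overnight. Compound pretreatment 2 h (screen at 10 μM; dose-response at 2.5, 5.0, 10 μM), then LPS 0.5 μg/mL for 22 h. Medium TNF-α or IL-6 measured by ELISA, normalized to cell protein, expressed as % of LPS control; IC50 derived from dose series.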
# RAW264.7 [2] = experiment: Antiinflammatory activity in mouse RAW264.7 cells assessed as inhibition of LPS-induced IL6 production at 10 uM incubated for 2 hrs prior to LPS-challenge measured after 22 hrs by ELISA; format: functional, cell-based; in short: as §1
# [3] = test system: Peritoneal macrophage cell; experiment: Antiinflammatory activity in ICR mouse primary peritoneal macrophages assessed as downregulation of LPS-induced COX-2 mRNA expression at 10 uM incubated for 2 hrs prior to LPS-challenge measured after 6 hrs by RT-qPCR analysis; format: functional, cell-based
# In short: (§2)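 Macrophages pretreated 2 h with compound at 10 μM or vehicle, then LPS 0.5 μg/mL for 6 h. mRNA of TNF-α, IL-6, COX-2, IL-1β and IL-12 quantified by RT-qPCR, normalized to β-actin mRNA and expressed as ratio to DMSO. Mean ± SD of four to seven independent experiments.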
# [4] = test system: Peritoneal macrophage cell; experiment: Antiinflammatory activity in ICR mouse primary peritoneal macrophages assessed as downregulation of LPS-induced IL-1beta mRNA expression at 10 uM incubated for 2 hrs prior to LPS-challenge measured after 6 hrs by RT-qPCR analysis; format: functional, cell-based; in short: as §2
# [5] = test system: Peritoneal macrophage cell; experiment: Antiinflammatory activity in ICR mouse primary peritoneal macrophages assessed as downregulation of LPS-induced IL-12 mRNA expression at 10 uM incubated for 2 hrs prior to LPS-challenge measured after 6 hrs by RT-qPCR analysis; format: functional, cell-based; in short: as §2
# Mus musculus [6] = species on record: Mus musculus; experiment: Inhibition of LPS-induced ERK phosphorylation in ICR mouse primary peritoneal macrophages at 10 uM incubated for 2 hrs prior to LPS-challenge measured after 1 hr by Western blot analysis
# In short: (§3)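 Cells pretreated 2 h with DMSO or compound (10 μM in the single-concentration set; 2.5, 5.0, 10, 20 μM in the dose series), then LPS 0.5 μg/mL for 1 h. p-ERK, ERK, p-p38 and p38 detected by Western blot with actin loading control; optical density ratio reported. Mean ± SE, three independent experiments.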
# [7] = molecular target: T1, MAP kinase p38 (Mus musculus) (UniProt P47811+O08911+Q9WUI1+Q9Z1B7); experiment: Inhibition of LPS-induced p38 phosphorylation in ICR mouse primary peritoneal macrophages at 10 uM incubated for 2 hrs prior to LPS-challenge measured after 1 hr by Western blot analysis; in short: as §3
# [8] = test system: Peritoneal macrophage cell; experiment: Antiinflammatory activity in ICR mouse primary peritoneal macrophages assessed as downregulation of high glucose-induced TNFalpha mRNA expression at 10 uM incubated for 2 hrs prior to high glucose-challenge measured after 3 hrs by RT-qPCR analysis; format: functional, cell-based
# In short: (§4)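 Peritoneal macrophages (1 × 10^6) pretreated with compound (10 μM) or DMSO for 2 h, then high glucose (25 mM) for 3 h. Low-glucose reference cells kept in RPMI-1640 with 5.5 mM glucose. TNF-α, IL-1β, IL-6 and IL-12 mRNA measured by RT-qPCR on whole-cell RNA. Mean ± SEM, three independent experiments run in duplicate.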
# [9] = test system: Peritoneal macrophage cell; experiment: Antiinflammatory activity in ICR mouse primary peritoneal macrophages assessed as downregulation of high glucose-induced IL1beta mRNA expression at 10 uM incubated for 2 hrs prior to high glucose-challenge measured after 3 hrs by RT-qPCR analysis; format: functional, cell-based; in short: as §4
# [10] = test system: Peritoneal macrophage cell; experiment: Antiinflammatory activity in ICR mouse primary peritoneal macrophages assessed as downregulation of high glucose-induced IL12 mRNA expression at 10 uM incubated for 2 hrs prior to high glucose-challenge measured after 3 hrs by RT-qPCR analysis; format: functional, cell-based; in short: as §4
# [11] = test system: Peritoneal macrophage cell; experiment: Antiinflammatory activity in ICR mouse primary peritoneal macrophages assessed as downregulation of high glucose-induced IL6 mRNA expression at 10 uM incubated for 2 hrs prior to high glucose-challenge measured after 3 hrs by RT-qPCR analysis; format: functional, cell-based; in short: as §4
# RAW264.7 [12] = experiment: Antiinflammatory activity in mouse RAW264.7 cells assessed as inhibition of LPS-induced IL6 production incubated for 2 hrs prior to LPS-challenge measured after 22 hrs by ELISA; format: functional, cell-based; in short: as §1
# RAW264.7 [13] = experiment: Antiinflammatory activity in mouse RAW264.7 cells assessed as inhibition of LPS-induced TNFalpha production incubated for 2 hrs prior to LPS-challenge measured after 22 hrs by ELISA; format: functional, cell-based; in short: as §1
# [14] = test system: Peritoneal macrophage cell; experiment: Antiinflammatory activity in ICR mouse primary peritoneal macrophages assessed as downregulation of LPS-induced TNF-alpha mRNA expression at 10 uM incubated for 2 hrs prior to LPS-challenge measured after 6 hrs by RT-qPCR analysis; format: functional, cell-based; in short: as §2
# [15] = test system: Peritoneal macrophage cell; experiment: Antiinflammatory activity in ICR mouse primary peritoneal macrophages assessed as downregulation of LPS-induced IL-6 mRNA expression at 10 uM incubated for 2 hrs prior to LPS-challenge measured after 6 hrs by RT-qPCR analysis; format: functional, cell-based; in short: as §2
# Mus musculus [16] = species on record: Mus musculus; experiment: Inhibition of JNK-induced NfkappaB p65 subunit translocation from cytoplasm to nucleus in LPS-stimulated ICR mouse primary peritoneal macrophages at 10 uM incubated for 2 hrs prior to LPS-challenge measured after 1 hr by fluorescence microscopy
# In short: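 Macrophages pretreated with DMSO or 10 μM compound for 2 h, stimulated with LPS 0.5 μg/mL for 1 h. Stained with anti-p65 and Cy3-conjugated secondary antibody, nuclei with DAPI. Imaged at 200× by fluorescence microscopy with red/blue overlay. Five independent experiments.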
# Mus musculus [17] = species on record: Mus musculus; experiment: Inhibition of JNK-induced IkappaBalpha degradation in LPS-stimulated ICR mouse primary peritoneal macrophages incubated for 2 hrs prior to LPS-challenge measured after 30 mins by Western blot analysis
# In short: (§5)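 Peritoneal macrophages pretreated with DMSO or compound (2.5, 5, 10 or 20 μM) for 2 h, then LPS 0.5 μg/mL for 30 min. Western blot of 40 μg lysate on 10% SDS-PAGE for IκBα (actin loading control) and p-JNK (JNK control); optical density normalized as percent of control. Mean ± SEM, three independent experiments.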
# Mus musculus [18] = species on record: Mus musculus; experiment: Inhibition of LPS-induced JNK phosphorylation in ICR mouse primary peritoneal macrophages incubated for 2 hrs prior to LPS-challenge measured after 30 mins by Western blot analysis; in short: as §5
# [19] = molecular target: T1, MAP kinase p38 (Mus musculus); experiment: Inhibition of LPS-induced p38 phosphorylation in ICR mouse primary peritoneal macrophages incubated for 2 hrs prior to LPS-challenge measured after 1 hr by Western blot analysis; in short: as §3
# Mus musculus [20] = species on record: Mus musculus; experiment: Inhibition of LPS-induced ERK phosphorylation in ICR mouse primary peritoneal macrophages at 20 uM incubated for 2 hrs prior to LPS-challenge measured after 1 hr by Western blot analysis; in short: as §3
# [21] = molecular target: T1, MAP kinase p38 (Mus musculus); experiment: Inhibition of LPS-induced p38 phosphorylation in ICR mouse primary peritoneal macrophages at 20 uM incubated for 2 hrs prior to LPS-challenge measured after 1 hr by Western blot analysis; in short: as §3
# Mus musculus [22] = experiment: Antiinflammatory activity against LPS-induced inflammation in C57BL/6 mouse assessed as survival at 15 mg/kg, iv administered 15 mins prior to LPS-challenge after 7 days relative to vehicle treated control; format: functional
# In short: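 Male B6 mice, 18−22 g, acclimatized ≥7 days. Compound at 2 mg/mL in macrogol 15 hydroxystearate solubilizer (5−10% final) with or without MCT (0.5−2% final), 200 μL iv at 15 mg/kg, 15 min before iv LPS 20 mg/kg. Vehicle controls got 10% solubilizer/2% MCT. Survival and body weight recorded every 12 h for 7 days; n = 10 per group.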
# Mus musculus [23] = experiment: Toxicity in C57BL/6 mouse assessed as weight loss at 15 mg/kg, iv up to 60 hrs; format: organism-based; design: dose 15 mg/kg, route intravenous; conditions: in vivo
# In short: (§6)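 Male B6 mice (18−22 g) given compound at 15 mg/kg iv (2 mg/mL in macrogol 15 hydroxystearate 5−10% ± MCT 0.5−2%, 200 μL). LPS 20 mg/kg iv followed 15 min later. Vehicle controls received 10% solubilizer/2% MCT. Body weight recorded every 12 h for 7 days; n = 10 per group.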
# Mus musculus [24] = experiment: Toxicity in C57BL/6 mouse assessed as weight loss at 15 mg/kg, iv after 60 hrs; format: organism-based; design: dose 15 mg/kg, route intravenous; conditions: in vivo; in short: as §6
# RAW264.7 [25] = experiment: Antiinflammatory activity in mouse RAW264.7 cells assessed as inhibition of LPS-induced TNFalpha production at 10 uM incubated for 2 hrs prior to LPS-challenge measured after 22 hrs by ELISA relative to control; format: functional; in short: as §1
# RAW264.7 [26] = experiment: Antiinflammatory activity in mouse RAW264.7 cells assessed as inhibition of LPS-induced IL6 production at 10 uM incubated for 2 hrs prior to LPS-challenge measured after 22 hrs by ELISA relative to control; format: functional; in short: as §1
# Mus musculus [27] = species on record: Mus musculus; experiment: Inhibition of LPS-induced ERK phosphorylation in ICR mouse primary peritoneal macrophages incubated for 2 hrs prior to LPS-challenge measured after 1 hr by Western blot analysis; in short: as §3
inhibition (Mus musculus [6]),inhibition [7],IC50 (RAW264.7 [12]),SMILES,inhibition (RAW264.7 [1]),inhibition (RAW264.7 [2]),Activity [3],Activity [4],Activity [5],Activity [8],Activity [9],Activity [10],Activity [11],inhibition (RAW264.7 [12]),inhibition (RAW264.7 [13]),Activity [14],Activity [15],IC50 (RAW264.7 [13]),also measured
,,,COc1ccc(C(=O)/C=C/c2cccc(OC)c2OC)cc1,Active,Active,,,,,,,,,,,,,
Active,Active,> 10 µM,COc1ccc(C(=O)/C=C/c2ccc(O)c(OC)c2)cc1,Active,Active,Active,Active,Active,Active,Active,Active,Active,Dose-dependent effect,Dose-dependent effect,Active,Active,,
Active,Active,5.35 µM,COc1ccc(/C=C/C(=O)c2ccc(OC)c(OC)c2)c(OC)c1,Active,Active,Active,Active,Active,Active,inactive,Active,Active,Dose-dependent effect,Dose-dependent effect,Active,Active,2.76 µM,
Active,Active,6.88 µM,COc1cc(C(=O)/C=C/c2ccc(N(C)C)cc2)cc(OC)c1OC,Active,Active,inactive,inactive,Active,Active,Active,Active,inactive,Dose-dependent effect,Dose-dependent effect,Active,Active,2.9 µM,inhibition at 10 µM (RAW264.7 [25]): 61.2%; inhibition at 10 µM (RAW264.7 [26]): 73.4%
,,,COc1cc(/C=C/C(=O)CC(=O)/C=C/c2ccc(O)c(OC)c2)ccc1O,Active,Active,,,,,,,,,,,,,
,,,COc1ccc(C(=O)/C=C/c2ccccc2Cl)cc1OC,Active,Active,,,,,,,,,,,,,
,,,COc1ccc(/C=C/C(=O)c2cc(OC)c(OC)c(OC)c2)c(OC)c1,Active,Active,,,,,,,,,,,,,

SMILES,inhibition (Mus musculus [6]),inhibition [7],IC50 (RAW264.7 [12]),inhibition (RAW264.7 [1]),inhibition (RAW264.7 [2]),Activity [3],Activity [4],Activity [5],Activity [8],Activity [9],Activity [10],Activity [11],inhibition (RAW264.7 [12]),inhibition (RAW264.7 [13]),Activity [14],Activity [15],IC50 (RAW264.7 [13]),also measured
COc1ccc(C(=O)/C=C/c2c(F)cccc2F)cc1,Active,Active,5.55 µM,,,inactive,Active,Active,Active,Active,Active,Active,Dose-dependent effect,Dose-dependent effect,Active,Active,8.42 µM,inhibition (Mus musculus [16]): Active; inhibition (Mus musculus [17]): Dose-dependent effect; inhibition (Mus musculus [18]): Dose-dependent effect; inhibition [19]: Dose-dependent effect; inhibition (Mus musculus [20]): Active; inhibition [21]: Active; Activity (Mus musculus [22]): 80%; Activity (Mus musculus [23]): Toxic; Activity (Mus musculus [24]): Non-toxic
COc1ccc(C(=O)/C=C/c2ccccc2Cl)cc1,Active,Active,8.22 µM,,,Active,Active,Active,Active,Active,Active,Active,Dose-dependent effect,Dose-dependent effect,Active,Active,7.32 µM,inhibition (Mus musculus [16]): Active; inhibition (Mus musculus [17]): Dose-dependent effect; inhibition (Mus musculus [18]): Dose-dependent effect; inhibition (Mus musculus [27]): Dose-dependent effect; inhibition [19]: Dose-dependent effect; inhibition (Mus musculus [20]): Active; inhibition [21]: Active; Activity (Mus musculus [22]): 70%; Activity (Mus musculus [23]): Toxic; Activity (Mus musculus [24]): Non-toxic
